Bioassay records (PubChem)
Compounds with a hit are over-represented: about 2.2% of the library has one in this group of screens.
VIM-2 inhibitor: inhibitors of Pseudomonas aeruginosa VIM-2 metallo-beta-lactamase; purified VIM-2, nitrocefin hydrolysis, epi-absorbance fluorescence; inhibition, % at 5.6 µM; 0.89% of 290,000 active; AID 1527;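 active = inhibition above the mean of all tested compounds plus 3 SD, cutoff set per screening run, cut at about 7.5% in these data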;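 also: red hydrolysis product quenches plate fluorescence so inhibitors raise well fluorescence; 0% = enzyme with DMSO and 100% = DMSO without enzyme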
PABP polyA inh: PABP-poly(A) binding inhibition | P11940 | PABP-poly(A) RNA binding, fluorescence polarization | AID 2014 | calls only at 35 µM | 1% of 290,000 active;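 also: calls also rest on retests at 20 µM and on dose response follow-up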
MLLE-PAM2 inh: blocks PAM2 peptide binding to the PABP1 MLLE domain; P11940; GST-MLLE / FITC-PAM2 fluorescence polarization; inhibition, % at 20 µM; 0.36% of 360,000 active; in the data active = inhibition above about 35%, passing the limit was not always enough;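 also: plate controls were DMSO wells with GST-MLLE for no effect and wells lacking GST-MLLE protein for full effect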
eIF4H inh: inhibitors of RNA binding by human eIF4H | 0.94% of 290,000 active | inhibition, % at 35 µM | Q15056 | eIF4H fluorescence polarization binding assay | AID 2012;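 also: calls also rest on retests at 20 µM and on dose response follow-up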
IMP-1 inh: blocks Pseudomonas aeruginosa IMP-1 metallo-beta-lactamase; purified IMP-1, nitrocefin hydrolysis, epi-absorbance fluorescence; inhibition, % at 5.6 µM; 0.45% of 290,000 active; AID 1556;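 active = inhibition above the mean plus 3 SD of all compounds in the same screening run, cut at about 4.5% in these data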;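 also: 0% = IMP-1 with DMSO and 100% = DMSO wells lacking enzyme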
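System: Purified IMP-1 | Read-out basis: Percent enzyme inhibition | Controls: IMP-1 with DMSO as 0%, enzyme-free DMSO as 100% | Replicates: One well per compound | Doses: 5.6 µM nominal single concentration | Detection: Epi-absorbance fluorescence, 480 nm excitation, 530 nm emission | Incubation: 25 °C, 15 min preincubation, 25 min reaction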
Active calls of the source: *. Unless noted, no rule for the calls is given here.

For O=C(NN1C(=O)/C(=C/c2ccc(O)cc2)SC1=S)c1ccccc1O the results were VIM-2 inhibitor 1, PABP polyA inh active, MLLE-PAM2 inh -148, eIF4H inh 63 and IMP-1 inh 4.8*.
COc1cc(/C=N/NC(=O)c2cc(O)cc(O)c2)ccc1OC(=O)c1ccccc1 was read as VIM-2 inhibitor -2, PABP polyA inh active, MLLE-PAM2 inh -5, eIF4H inh 81* and IMP-1 inh -3.
CCCCN1/C(=C/c2cccc[n+]2C)Sc2cc(NC(C)=O)ccc21 was read as VIM-2 inhibitor -1, PABP polyA inh active, MLLE-PAM2 inh -142, eIF4H inh 0 and IMP-1 inh 0.
CCOc1ccc(NC(=O)c2sc(N3CCOCC3)nc2-c2ccccc2)cc1 was read as VIM-2 inhibitor -2, PABP polyA inh inactive, MLLE-PAM2 inh -14, eIF4H inh -3 and IMP-1 inh -4.
For Cc1nonc1NC(=O)CSc1nc(C23CC4CC(CC(C4)C2)C3)nc2ccccc12 the results were VIM-2 inhibitor -2, PABP polyA inh inactive, MLLE-PAM2 inh 0, eIF4H inh -14 and IMP-1 inh -2.
`COc1cc(C(=O)NC(C)Cc2ccccn2)ccc1OC1CCN(C(C)=O)CC1` (stereo not drawn) gave VIM-2 inhibitor -1, PABP polyA inh inactive, MLLE-PAM2 inh -6, eIF4H inh 1 and IMP-1 inh -1.
Screening CCCN(CCC)S(=O)(=O)c1ccc(C(=O)OCCN2C(=O)c3cccc4c(N5CCOCC5)ccc(c34)C2=O)cc1 returned VIM-2 inhibitor 0, PABP polyA inh active, MLLE-PAM2 inh 112, eIF4H inh 129* and IMP-1 inh -2.
`CC(=O)Nc1ccc2ccc3cccc4ccc1c2c34` gave VIM-2 inhibitor -1, PABP polyA inh inactive, MLLE-PAM2 inh 2, eIF4H inh 60* and IMP-1 inh -5.
O=C(Cn1[nH]c(=O)c2ccccc2c1=O)NC1CCCCCC1 was read as VIM-2 inhibitor -4, PABP polyA inh inactive, MLLE-PAM2 inh -9, eIF4H inh -5 and IMP-1 inh -3.
Screening Cc1ccc(NC(=O)c2snc3ccc(Cl)cc23)cc1C returned VIM-2 inhibitor -2, PABP polyA inh inactive, MLLE-PAM2 inh -3, eIF4H inh -10 and IMP-1 inh -1.
O=C(c1ccc2nc(-c3ccco3)c(-c3ccco3)nc2c1)N1CCN(c2ccccc2)CC1 was read as VIM-2 inhibitor 0, PABP polyA inh active, MLLE-PAM2 inh 22, eIF4H inh 94* and IMP-1 inh -2.
`COc1ccc(-c2cc(C(F)(F)F)nc(SCCC(=O)N3CCCC3)n2)cc1` gave VIM-2 inhibitor -1, PABP polyA inh inactive, MLLE-PAM2 inh -8, eIF4H inh -1 and IMP-1 inh 0.
Screening CN=c1scc(-c2cccs2)n1/N=C/c1ccc(O)c(O)c1O returned VIM-2 inhibitor -1, MLLE-PAM2 inh 18 and IMP-1 inh -1.
`c1ccc(NCC2OCc3ccccc3CO2)cc1` gave VIM-2 inhibitor 1, PABP polyA inh inactive, MLLE-PAM2 inh -8, eIF4H inh -8 and IMP-1 inh -3.
Cc1ccccc1-n1nc2c(c1NC(=O)c1c(-c3ccccc3Cl)noc1C)CSC2 was read as VIM-2 inhibitor -2, PABP polyA inh inactive, MLLE-PAM2 inh 29, eIF4H inh -7 and IMP-1 inh 44*.
`O=C(NCCCn1ccnc1)c1cc2c(ccc3ccccc32)o1` gave VIM-2 inhibitor 4, PABP polyA inh inactive, eIF4H inh -1 and IMP-1 inh -3.
O=C1NC(=S)S/C1=C\c1ccc(SCc2ccccc2)o1 was read as VIM-2 inhibitor -2, PABP polyA inh active, MLLE-PAM2 inh -30, eIF4H inh 80* and IMP-1 inh 2.
Screening COC(=O)CNC(c1ccccc1Cl)c1cc(Br)ccc1NS(=O)(=O)c1ccc(C)cc1 (stereo not drawn) returned VIM-2 inhibitor -4, PABP polyA inh inactive, MLLE-PAM2 inh -2, eIF4H inh active and IMP-1 inh -2.
CCCCn1c(=N)n(CC(=O)c2ccco2)c2ccccc21 was read as VIM-2 inhibitor -2, PABP polyA inh inactive, MLLE-PAM2 inh -1, eIF4H inh 1 and IMP-1 inh -1.
`CC(CS(=O)(=O)c1ccc2c(c1)NC(=O)CS2)C(=O)N1CCN(c2cccc(Cl)c2)CC1` (stereo not drawn) gave VIM-2 inhibitor -4, PABP polyA inh active, MLLE-PAM2 inh -28, eIF4H inh 74* and IMP-1 inh 4.
Screening COC(=O)/C=c1/s/c(=C(\C#N)C(=O)NCc2ccco2)n(-c2ccc(C)cc2)c1=O returned VIM-2 inhibitor -4, PABP polyA inh active, MLLE-PAM2 inh -105, eIF4H inh 101* and IMP-1 inh -2.
CCN(c1cccc(C)c1)S(=O)(=O)c1ccc(-c2cc(C)no2)s1 was read as VIM-2 inhibitor -2, PABP polyA inh inactive, MLLE-PAM2 inh -4, eIF4H inh 88* and IMP-1 inh -3.
COc1cc(SC)ccc1C(=O)NNC(=O)c1cc(C)oc1C was read as MLLE-PAM2 inh -11.
Cc1ccc(C(=O)CNc2cccc([N+](=O)[O-])c2)cc1 was read as VIM-2 inhibitor 2, PABP polyA inh inactive, MLLE-PAM2 inh 41*, eIF4H inh 52 and IMP-1 inh -2.
Screening Cc1ccc(NC(=O)CN2C(=O)N/C(=C/c3ccco3)C2=O)cc1 returned VIM-2 inhibitor -3, PABP polyA inh active, MLLE-PAM2 inh 19, eIF4H inh 90* and IMP-1 inh -3.
Screening CC(=O)NC(=S)Nc1ccc(NC(=S)NC(=O)/C=C/c2ccco2)cc1 returned VIM-2 inhibitor -3, MLLE-PAM2 inh 14 and IMP-1 inh -2.
`CC1(C)Cc2c(cnn2-c2ccc(F)cc2)C(NC(=O)C2=NNC(=O)CC2)C1` (stereo not drawn) gave VIM-2 inhibitor -3, PABP polyA inh inactive, MLLE-PAM2 inh -4, eIF4H inh -12 and IMP-1 inh -1.
`CCOC(=O)Cc1c[nH]c(=S)[nH]c1=O` gave VIM-2 inhibitor -1, PABP polyA inh inactive, MLLE-PAM2 inh 40*, eIF4H inh -3 and IMP-1 inh -2.
`COc1cc(NC(=O)c2cc3sccc3n2C)cc(OC)c1` gave VIM-2 inhibitor 1, PABP polyA inh inactive, MLLE-PAM2 inh 2, eIF4H inh -2 and IMP-1 inh 6.4*.
For O=C(O)CCCC(=O)Nc1ccc(N2CCCC2)cc1 the results were VIM-2 inhibitor 0, PABP polyA inh inactive, MLLE-PAM2 inh 13, eIF4H inh 69* and IMP-1 inh -2.
O=C(CCCN1C(=O)/C(=C\c2cccs2)SC1=S)Nc1ccc(C(=O)O)cc1 was read as VIM-2 inhibitor 0, PABP polyA inh inactive, MLLE-PAM2 inh 5, eIF4H inh 14 and IMP-1 inh -1.
Screening Nc1ccc2c(c1)C/C(=C/c1ccco1)C2=O returned VIM-2 inhibitor -1, PABP polyA inh active, MLLE-PAM2 inh -31, eIF4H inh 93* and IMP-1 inh 0.
`O=C(/C=C/c1ccco1)N(c1ccccn1)c1ccccn1` gave VIM-2 inhibitor -1, PABP polyA inh inactive, MLLE-PAM2 inh 17, eIF4H inh 101* and IMP-1 inh -1.
